Results: ChEMBL document CHEMBL3877250, “Design, synthesis, and biological evaluation of (2E)-(2-oxo-1, 2-dihydro-3H-indol-3-ylidene)acetate derivatives as anti-proliferative agents through ROS-induced cell apoptosis” (Eur J Med Chem, 2016)
Calls of active or inactive are those of the source. No cut-off for these calls is given here.

Columns and labels:
[1] = Cytotoxicity against human HCT116 cells assessed as growth inhibition at 20 uM after 72 hrs by CCK-8 assay; format: functional; details: HCT-116, 72 h, read-out: GI
How it was run: (§1)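 Cells kept in RPMI 1640 with 10% heat-inactivated fetal calf serum and 1% streptomycin/penicillin at 37 °C, 5% CO2. After compound exposure, CCK-8 was added and cells were incubated 4 h at 37 °C, then absorbance was read at 450 nm. Viability is relative to untreated cells (100%). IC50 comes from nonlinear regression, mean of three separate determinations. Single-concentration screen at 20 µM.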

[2] = Cytotoxicity against human SW480 cells assessed as growth inhibition at 20 uM after 72 hrs by CCK-8 assay; format: functional; details: SW480, 72 h, read-out: GI; how it was run: as §1
[3] = Cytotoxicity against human L02 cells after 72 hrs by CCK-8 assay; format: toxicity, cell-based; how it was run: as §1
[4] = tested on: HCT-116; assay: Induction of apoptosis in human HCT116 cells assessed as live cells at 0.5 uM after 48 hrs by Annexin V-FITC/propidium iodide staining based flow cytometry (reference value: 88.7%); format: functional
[5] = tested on: HCT-116; assay: Induction of apoptosis in human HCT116 cells assessed as necrotic cells at 8 uM after 48 hrs by Annexin V-FITC/propidium iodide staining based flow cytometry (reference value: 0.8%); format: functional
[6] = Cell cycle arrest in human HCT116 cells assessed as G2/M phase accumulation at 0.1 uM after 48 hrs by Annexin V-FITC/propidium iodide staining based flow cytometry (reference value: 25.3%); format: functional; details: HCT-116
[7] = Cell cycle arrest in human HCT116 cells assessed as sub-G1 phase accumulation at 1 uM after 48 hrs by Annexin V-FITC/propidium iodide staining based flow cytometry (reference value: 4.36%); format: functional; details: HCT-116
[8] = Cell cycle arrest in human HCT116 cells assessed as sub-G1 phase accumulation at 2 uM after 48 hrs by Annexin V-FITC/propidium iodide staining based flow cytometry (reference value: 4.36%); format: functional; details: HCT-116
[9] = Cell cycle arrest in human HCT116 cells assessed as S phase accumulation at 3 uM after 48 hrs by Annexin V-FITC/propidium iodide staining based flow cytometry (reference value: 28.43%); format: functional; details: HCT-116
[10] = tested on: HCT-116; assay: Induction of apoptosis in human HCT116 cells assessed as increase in Bax protein level after 9 hrs by Western blot method; format: functional, cell-based
How it was run: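 HCT116 cells plated at 4 × 10⁵ cells/well in six-well plates. Incubated with or without compound for 9 h, then proteins extracted. Lysates resolved by 12% SDS-PAGE and immunoblotted with anti-Bax and anti-Bcl-2 antibodies.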

[11] = Cytotoxicity against human L02 cells; format: toxicity, cell-based

## CC(C)(C)OC(=O)/C=C1/C(=O)Nc2ccccc21
[1]
  inhibition of growth at 20 µM: 89.5%
[2]
  inhibition of growth at 20 µM: 78.1%
[3]
  IC50 at 72 h: 2.45 µM
[4]
  Activity: 89%
[5]
  Activity: 0.8%
[6]
  Activity: 20.6%
[7]
  Activity: 1.06%
[8]
  Activity: 3.42%
[9]
  Activity: 30.1%
[10]
  Activity: Active
[11]
  IC50: 6.21 µM
